Results reported in ChEMBL document CHEMBL1155222, “Synthesis and anticancer activity of N-bis(trifluoromethyl)alkyl-N'-thiazolyl and N-bis(trifluoromethyl)alkyl-N'-benzothiazolyl ureas” (2009).

How the values were obtained:
Type in all cases: functional
SNB-19 = experiment: Anticancer activity against human SNB19 cells after 48 hrs by sulforhodamine B assay; details: SNB-19, 48 h
How it was run: (§1)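 NCI 60-cell-line panel; cells grown in RPMI 1640 with 5% FBS and 2 mM L-glutamine, plated at 5000–40,000 cells/well and preincubated 24 h at 37 °C, 5% CO2. Compounds came from DMSO stocks diluted in medium with gentamicin and were tested at five final concentrations, 10^-4 to 10^-8 M, for 48 h. Cells were fixed with TCA, stained with SRB and read at 515 nm. GI50, TGI and LC50 were derived as log molar values.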

MDA-MB-435 = experiment: Anticancer activity against human MDA-MB-435 cells after 48 hrs by sulforhodamine B assay; details: MDA-MB-435, 48 h
How it was run: (§2)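 NCI 60-cell-line screen. Cells grown in RPMI 1640 with 5% FBS and 2 mM L-glutamine, plated at 5000–40,000 cells/well, and preincubated 24 h at 37 °C under 5% CO2. Compounds were taken from DMSO stocks and tested at five final concentrations, 10^-4 to 10^-8 M, for 48 h. Cells were TCA-fixed, stained with 0.4% SRB, and read at 515 nm. GI50, TGI and LC50 were derived as log molar values.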

UO-31 = experiment: Anticancer activity against human UO31 cells after 48 hrs by sulforhodamine B assay; details: UO-31, 48 h; how it was run: as §1
U-251 = experiment: Anticancer activity against human U251 cells after 48 hrs by sulforhodamine B assay; details: U-251, 48 h; how it was run: as §1
HCT-116 = experiment: Anticancer activity against human HCT116 cells after 48 hrs by sulforhodamine B assay; details: HCT-116, 48 h; how it was run: as §2
UACC-62 = experiment: Anticancer activity against human UACC62 cells after 48 hrs by sulforhodamine B assay; details: UACC-62, 48 h; how it was run: as §1
IGROV-1 = experiment: Anticancer activity against human IGROV1 cells after 48 hrs by sulforhodamine B assay; details: IGROV-1, 48 h; how it was run: as §2
PC-3 = experiment: Anticancer activity against human PC3 cells after 48 hrs by sulforhodamine B assay; details: PC-3, 48 h; how it was run: as §2
OVCAR-8 = experiment: Anticancer activity against human OVCAR8 cells after 48 hrs by sulforhodamine B assay; details: OVCAR-8, 48 h; how it was run: as §2
SK-MEL-2 = experiment: Anticancer activity against human SK-MEL-2 cells after 48 hrs by sulforhodamine B assay; details: SK-MEL-2, 48 h; how it was run: as §2
A549 = experiment: Anticancer activity against human A549 cells after 48 hrs by sulforhodamine B assay; details: A549, 48 h; how it was run: as §2
SK-MEL-28 = experiment: Anticancer activity against human SK-MEL-28 cells after 48 hrs by sulforhodamine B assay; details: SK-MEL-28, 48 h; how it was run: as §2
HT-29 = experiment: Anticancer activity against human HT-29 cells after 48 hrs by sulforhodamine B assay; details: HT-29, 48 h; how it was run: as §2
HCC 2998 = experiment: Anticancer activity against human HCC2998 cells after 48 hrs by sulforhodamine B assay; details: HCC 2998, 48 h; how it was run: as §2
[1] = Anticancer activity against human Hs 578T cells after 48 hrs by sulforhodamine B assay; how it was run: as §2
SR = experiment: Anticancer activity against human SR cells after 48 hrs by sulforhodamine B assay; how it was run: as §1
SK-OV-3 = experiment: Anticancer activity against human SKOV3 cells after 48 hrs by sulforhodamine B assay; details: SK-OV-3, 48 h; how it was run: as §2
NCI-H522 = experiment: Anticancer activity against human NCI-H522 cells after 48 hrs by sulforhodamine B assay; details: NCI-H522, 48 h; how it was run: as §2
SF-295 = experiment: Anticancer activity against human SF295 cells after 48 hrs by sulforhodamine B assay; details: SF-295, 48 h; how it was run: as §2
NCI-H226 = experiment: Anticancer activity against human NCI-H226 cells after 48 hrs by sulforhodamine B assay; details: NCI-H226, 48 h; how it was run: as §2
HCT-15 = experiment: Anticancer activity against human HCT15 cells after 48 hrs by sulforhodamine B assay; details: HCT-15, 48 h; how it was run: as §2
MCF7 = experiment: Anticancer activity against human MCF7 cells after 48 hrs by sulforhodamine B assay; details: MCF7, 48 h; how it was run: as §2
M14 = experiment: Anticancer activity against human M14 cells after 48 hrs by sulforhodamine B assay; details: M14, 48 h; how it was run: as §2
HOP-92 = experiment: Anticancer activity against human HOP92 cells after 48 hrs by sulforhodamine B assay; details: HOP-92, 48 h; how it was run: as §2
A498 = experiment: Anticancer activity against human A498 cells after 48 hrs by sulforhodamine B assay; details: A498, 48 h; how it was run: as §2
DU-145 = experiment: Anticancer activity against human DU145 cells after 48 hrs by sulforhodamine B assay; details: DU-145, 48 h; how it was run: as §2
BT-549 = experiment: Anticancer activity against human BT549 cells after 48 hrs by sulforhodamine B assay; details: BT-549, 48 h; how it was run: as §2
786-0 = experiment: Anticancer activity against human 786-0 cells after 48 hrs by sulforhodamine B assay; details: 786-0, 48 h; how it was run: as §2
Malme-3M = experiment: Anticancer activity against human MALME-3M cells after 48 hrs by sulforhodamine B assay; how it was run: as §2
RXF 393 = experiment: Anticancer activity against human RXF393 cells after 48 hrs by sulforhodamine B assay; details: RXF 393, 48 h; how it was run: as §2
OVCAR-5 = experiment: Anticancer activity against human OVCAR5 cells after 48 hrs by sulforhodamine B assay; details: OVCAR-5, 48 h; how it was run: as §2
SNB-75 = experiment: Anticancer activity against human SNB75 cells after 48 hrs by sulforhodamine B assay; details: SNB-75, 48 h; how it was run: as §1
OVCAR-3 = experiment: Anticancer activity against human OVCAR-3 cells after 48 hrs by sulforhodamine B assay; details: OVCAR-3, 48 h; how it was run: as §2
CAKI-1 = experiment: Anticancer activity against human Caki1 cells after 48 hrs by sulforhodamine B assay; details: CAKI-1, 48 h; how it was run: as §2
SN12C = experiment: Anticancer activity against human SN12C cells after 48 hrs by sulforhodamine B assay; how it was run: as §1
OVCAR-4 = experiment: Anticancer activity against human OVCAR4 cells after 48 hrs by sulforhodamine B assay; details: OVCAR-4, 48 h; how it was run: as §2
SK-MEL-5 = experiment: Anticancer activity against human SK-MEL-5 cells after 48 hrs by sulforhodamine B assay; details: SK-MEL-5, 48 h; how it was run: as §2
LOX IMVI = experiment: Anticancer activity against human LOXIMVI cells after 48 hrs by sulforhodamine B assay; how it was run: as §2
NCI/ADR-RES = experiment: Anticancer activity against human NCI/ADR-RES cells after 48 hrs by sulforhodamine B assay; how it was run: as §2
ACHN = experiment: Anticancer activity against human ACHN cells after 48 hrs by sulforhodamine B assay; how it was run: as §2
CCRF-CEM = experiment: Anticancer activity against human CCRF-CEM cells after 48 hrs by sulforhodamine B assay; how it was run: as §2
EKVX = experiment: Anticancer activity against human EKVX cells after 48 hrs by sulforhodamine B assay; how it was run: as §2
SF-539 = experiment: Anticancer activity against human SF539 cells after 48 hrs by sulforhodamine B assay; details: SF-539, 48 h; how it was run: as §2
UACC-257 = experiment: Anticancer activity against human UACC257 cells after 48 hrs by sulforhodamine B assay; details: UACC-257, 48 h; how it was run: as §1
MDA-N = experiment: Anticancer activity against human MDA-N cells after 48 hrs by sulforhodamine B assay; how it was run: as §2

O=c1[nH]cc(F)c(=O)[nH]1 [FLUOROURACIL]
GI50 (SNB-19): 3.8 µM
GI50 (MDA-MB-435): 0.0724 µM
GI50 (UO-31): 1.41 µM
GI50 (U-251): 0.912 µM
GI50 (HCT-116): 0.229 µM
GI50 (UACC-62): 0.525 µM
GI50 (IGROV-1): 1.23 µM
GI50 (PC-3): 2.34 µM
GI50 (OVCAR-8): 1.74 µM
GI50 (SK-MEL-2): 56.2 µM
GI50 (A549): 0.191 µM
GI50 (SK-MEL-28): 1.02 µM
GI50 (HT-29): 0.178 µM
GI50 (HCC 2998): 0.0525 µM
GI50 [1]: 9.77 µM
GI50 (SR): 0.024 µM
GI50 (SK-OV-3): 21.9 µM
GI50 (NCI-H522): 7.24 µM
GI50 (SF-295): 0.229 µM
GI50 (NCI-H226): 55 µM
GI50 (HCT-15): 0.11 µM
GI50 (MCF7): 0.0794 µM
GI50 (M14): 0.977 µM
GI50 (HOP-92): 77.6 µM
GI50 (A498): 0.398 µM
GI50 (DU-145): 0.363 µM
GI50 (BT-549): 10.7 µM
GI50 (786-0): 0.724 µM
GI50 (Malme-3M): 0.0513 µM
GI50 (RXF 393): 2.63 µM
GI50 (OVCAR-5): 11 µM
GI50 (SNB-75): 79.4 µM
GI50 (OVCAR-3): 0.0158 µM
GI50 (CAKI-1): 0.0724 µM
GI50 (SN12C): 0.501 µM
GI50 (OVCAR-4): 4.47 µM
GI50 (SK-MEL-5): 0.468 µM
GI50 (LOX IMVI): 0.245 µM
GI50 (NCI/ADR-RES): 0.316 µM
GI50 (ACHN): 0.295 µM
GI50 (CCRF-CEM): 9.77 µM
GI50 (EKVX): 61.7 µM
GI50 (SF-539): 0.0631 µM
GI50 (UACC-257): 3.55 µM

O=C(Nc1nccs1)NC(C(F)(F)F)C(F)(F)F
GI50 (SNB-19): 49 µM
GI50 (MDA-MB-435): 79.4 µM
GI50 (UO-31): 35.5 µM
GI50 (U-251): 33.9 µM
GI50 (HCT-116): 38 µM
GI50 (UACC-62): 63.1 µM
GI50 (IGROV-1): 95.5 µM
GI50 (PC-3): 38 µM
GI50 (OVCAR-8): 39.8 µM
GI50 (SK-MEL-2): 45.7 µM
GI50 (A549): 60.3 µM
GI50 (SK-MEL-28): > 100 µM
GI50 (HT-29): 91.2 µM
GI50 (HCC 2998): 31.6 µM
GI50 [1]: 22.4 µM
GI50 (SR): 24 µM
GI50 (SK-OV-3): > 100 µM
GI50 (NCI-H522): 23.4 µM
GI50 (SF-295): 43.7 µM
GI50 (NCI-H226): 57.5 µM
GI50 (HCT-15): 66.1 µM
GI50 (MCF7): 40.7 µM
GI50 (M14): > 100 µM
GI50 (HOP-92): 38 µM
GI50 (A498): 95.5 µM
GI50 (DU-145): 63.1 µM
GI50 (BT-549): 46.8 µM
GI50 (786-0): > 100 µM
GI50 (Malme-3M): 29.5 µM
GI50 (RXF 393): 77.6 µM
GI50 (OVCAR-5): 91.2 µM
GI50 (SNB-75): 55 µM
GI50 (OVCAR-3): 42.7 µM
GI50 (CAKI-1): 55 µM
GI50 (SN12C): 43.7 µM
GI50 (MDA-N): > 100 µM
GI50 (OVCAR-4): 39.8 µM
GI50 (SK-MEL-5): 38.9 µM
GI50 (LOX IMVI): 58.9 µM
GI50 (NCI/ADR-RES): 33.1 µM
GI50 (ACHN): 55 µM
GI50 (EKVX): 41.7 µM
GI50 (SF-539): > 100 µM
GI50 (UACC-257): 35.5 µM

CC(NC(=O)Nc1nc2ccccc2s1)(C(F)(F)F)C(F)(F)F
GI50 (SNB-19): 24.5 µM
GI50 (MDA-MB-435): 41.7 µM
GI50 (UO-31): 2.19 µM
GI50 (U-251): 33.9 µM
GI50 (HCT-116): 41.7 µM
GI50 (UACC-62): > 100 µM
GI50 (IGROV-1): 41.7 µM
GI50 (PC-3): 34.7 µM
GI50 (OVCAR-8): 52.5 µM
GI50 (SK-MEL-2): 30.2 µM
GI50 (A549): 16.2 µM
GI50 (SK-MEL-28): 72.4 µM
GI50 (HT-29): 19.5 µM
GI50 (HCC 2998): 38.9 µM
GI50 [1]: 18.6 µM
GI50 (SR): 3.63 µM
GI50 (SK-OV-3): 52.5 µM
GI50 (NCI-H522): 24.5 µM
GI50 (SF-295): 60.3 µM
GI50 (NCI-H226): 38.9 µM
GI50 (HCT-15): > 100 µM
GI50 (MCF7): 38 µM
GI50 (M14): 37.2 µM
GI50 (HOP-92): 75.9 µM
GI50 (A498): > 100 µM
GI50 (DU-145): 91.2 µM
GI50 (BT-549): > 100 µM
GI50 (786-0): 20.4 µM
GI50 (Malme-3M): 15.1 µM
GI50 (RXF 393): 64.6 µM
GI50 (OVCAR-5): 81.3 µM
GI50 (SNB-75): 7.59 µM
GI50 (CAKI-1): 38.9 µM
GI50 (SN12C): 25.7 µM
GI50 (MDA-N): 97.7 µM
GI50 (OVCAR-4): 21.9 µM
GI50 (SK-MEL-5): 49 µM
GI50 (LOX IMVI): 36.3 µM
GI50 (NCI/ADR-RES): > 100 µM
GI50 (ACHN): 28.8 µM
GI50 (CCRF-CEM): 27.5 µM
GI50 (EKVX): 74.1 µM
GI50 (SF-539): 24.5 µM
GI50 (UACC-257): 51.3 µM
